Source: PubChem
A selection: hits, their analogues and other compounds. The true share with any hit is near 6.8%.
HSF-1 act = increases HSF-1 driven luciferase reporter signal; hit rate 1.7% among 300,000; NIH3T3-HGL HSF-1 luciferase reporter, MG132, 8 h; 100% = twice DMSO control signal; activation, % at 9 µM;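 active = mean replicate activation of at least 50% with a set share of replicates each reaching 50%; inconclusive = only one of those two conditions met; inactive = mean below 50% and too few replicates reaching it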
HSF1 inh = HSF1 inhibition; activity change, negative = inhibition, % at 7.5 µM (by protocol); NIH3T3-HGL HSE-luciferase, MG132-induced, luminescence 8 h; active compounds read low; hit rate 0.77% among 300,000; AID 2098;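 active = more than half of replicate wells show activity change below -50%, luminescence cut by over half; inconclusive = some wells, but at most half, below -50%; inactive = no replicate well below -50%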;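 note: luciferase reports HSF-1 transcriptional activity via heat shock element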
HCV core dimer = HCV core protein dimerization inhibition; TR-FRET GST/Flag-core106 dimerization, 1536-well; inhibition, % at 5 µM; hit rate 0.33% among 300,000;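 active = inhibition above the mean of all tested compounds plus 3 SD, set per screening campaign, cut at about 45% in these data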
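Assay system: Tagged HCV core106 pair (GST and Flag) | Buffer or medium: KF-containing HEPES buffer, pH 7.45, DTT, CHAPS, BSA | Also added: Eu donor and XL665 acceptor anti-tag antibodies | Dosing: One concentration, 5 µM, in 0.5% DMSO | Timing: 4 h at 22.5 °C | Technique: TR-FRET 671 and 617 nm emission | Repeats: Singlicate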
ALR inh = blocks human ALR sulfhydryl oxidase activity. purified ALR, DTT oxidation, H2O2 HRP-luminol luminescence. inhibition, % (concentration not given with the values). hit rate 3.8% among 290,000;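 active = mean replicate inhibition above about 79%, with every replicate also reaching it, limit read from the data; inconclusive = only one of the two criteria met; inactive = mean below limit and not every replicate reaching it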
Target sequence (P55789 whole entry, looked up): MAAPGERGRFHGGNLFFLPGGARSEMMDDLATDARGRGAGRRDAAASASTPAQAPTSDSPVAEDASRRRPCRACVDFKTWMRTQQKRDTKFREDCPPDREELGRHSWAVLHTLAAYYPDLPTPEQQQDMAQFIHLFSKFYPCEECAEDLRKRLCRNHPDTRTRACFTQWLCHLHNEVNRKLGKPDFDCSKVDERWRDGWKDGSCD
AI-2 QS mod = modulators of Vibrio harveyi AI-2 quorum sensing system | Vibrio harveyi JMH597 AI-2 luminescence/OD600 ratio, 9 h; active compounds read low; strain lacks LuxN and CqsS sensors; 0 = neutral-control median | activity change, % at 7.5 µM | hit rate 0.4% among 300,000; in the data active = activity change below about -75%, passing the limit was not always enough; inconclusive = no clear call, values can overlap the other calls;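 note: luminescence divided by OD600 gain over 9 h not by final OD600 alone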
PHOSPHO1 block = PHOSPHO1 (human) inhibition. Q8TCT1. recombinant PHOSPHO1, absorbance phosphatase assay. inhibition, % at 13.3 µM. hit rate 1.1% among 290,000. AID 1565; in the data active = inhibition above about 60%
Target sequence (Q8TCT1 whole entry, looked up): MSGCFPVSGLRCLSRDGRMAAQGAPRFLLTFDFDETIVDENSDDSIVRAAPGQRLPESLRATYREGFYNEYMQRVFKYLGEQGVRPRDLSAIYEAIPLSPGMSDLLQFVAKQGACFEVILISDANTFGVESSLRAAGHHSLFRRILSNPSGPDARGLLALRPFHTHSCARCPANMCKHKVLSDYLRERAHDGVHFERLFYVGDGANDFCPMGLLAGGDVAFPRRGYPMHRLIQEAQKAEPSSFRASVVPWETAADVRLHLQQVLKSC
JMH597 growth rt = retest: inhibitors of Vibrio harveyi JMH597 growth; shares compounds with AI-2 QS mod; OD600 absorbance, 9 h; lacks LuxN and CqsS sensors; growth inhibition, % at 7.5 µM; hit rate 1% among 750; AID 2726;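 active = every replicate shows growth inhibition above 50%; inconclusive = at least half, but not all, replicates pass that cutoff; inactive = fewer than half of replicates pass it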
BB721 lum counter = retest counter-screen: luminescence loss in constitutive-on quorum sensing strain BB721 | shares compounds with AI-2 QS mod | Vibrio harveyi BB721 luminescence, 9 h | inhibition, % at 7.5 µM | hit rate 95% among 750 | AID 2727;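 active = inhibition above about 80% in every replicate, not just on average, limit read from the data; inconclusive = at least half of replicates past the limit, but not all; inactive = fewer than half of replicates past the limit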
BB721 growth = retest: blocks Vibrio harveyi BB721 growth; AID 2728; growth inhibition, % at 7.5 µM; hit rate 3% among 750; shares compounds with AI-2 QS mod; OD600 absorbance, 9 h;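 active = every replicate shows growth inhibition above 50%; inconclusive = at least half but not all replicates above 50% inhibition; inactive = under half of replicates above 50% inhibition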
JMH597 AI-2 mod = Vibrio harveyi AI-2 signaling luminescence modulation – JMH597 strain, confirmation | shares compounds with AI-2 QS mod | inhibition, % at 7.5 µM | Vibrio harveyi JMH597 AI-2 quorum sensing luminescence, 9 h; luxN and CqsS knockout, AI-2 only | hit rate 97% among 750;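 active = every replicate shows more than 75% inhibition of signal versus neutral control wells; inconclusive = half to three quarters of replicates exceed 75% inhibition; inactive = fewer than half of replicates exceed 75% inhibition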
Of the large screens only hits and unclear results are named; the others gave an inactive call (follow-up assays come after a bar, where shown).

CCc1ccc(C(=O)NNC(=O)CN2C(=O)NC(CC)(c3ccccc3)C2=O)cc1 (configuration not stated)	AI-2 QS mod -83 (no result: PHOSPHO1 block) | JMH597 growth rt inactive | BB721 lum counter 88 | BB721 growth inactive | JMH597 AI-2 mod 94
CCOC(=O)c1sc(NC(=O)COC(=O)c2ccco2)nc1C	AI-2 QS mod -89 | JMH597 growth rt inactive | BB721 lum counter 97 | BB721 growth inactive | JMH597 AI-2 mod 98
O=C(Nc1ccc(Cc2ccncc2)cc1)c1ccc(Br)o1	AI-2 QS mod -81 | JMH597 growth rt inactive | BB721 lum counter 88 | BB721 growth inactive | JMH597 AI-2 mod 94
CCCSc1nsc(NC(=O)c2cccnc2OCC)n1	AI-2 QS mod -95 | JMH597 growth rt inactive | BB721 lum counter 100 | BB721 growth inactive | JMH597 AI-2 mod 100
CCN(CC(=O)N1CCOCC1)S(=O)(=O)c1ccc(Cl)cc1	none
O=C(CNC(=O)c1cccs1)OCc1ccc(Br)cc1	AI-2 QS mod inconclusive | JMH597 growth rt inactive | BB721 lum counter 91 | BB721 growth inactive | JMH597 AI-2 mod 92
CCCCC1(C(=O)OC)NC(c2ccc(O)cc2)C2C(=O)N(c3ccccc3)C(=O)C21 (configuration not stated)	none
NC(=O)CC(NC(=O)c1ccc(Br)cc1)c1ccc(NC2CCCCCC2)c([N+](=O)[O-])c1 (configuration not stated)	none
CN(C)S(=O)(=O)c1ccc(C(=O)Oc2ccccc2)cc1	AI-2 QS mod -80 | JMH597 growth rt inactive | BB721 lum counter 91 | BB721 growth inactive | JMH597 AI-2 mod 93
CN(C)S(=O)(=O)c1ccc(NC(=O)CN2C(=O)NC3(CCCC3)C2=O)cc1	AI-2 QS mod -79 (no result: ALR inh) | JMH597 growth rt inactive | BB721 lum counter inconclusive | BB721 growth inactive | JMH597 AI-2 mod 82
CCc1ccc(NC(=O)COc2ccc(Br)cn2)cc1	AI-2 QS mod -84 (no result: ALR inh) | JMH597 growth rt inactive | BB721 lum counter 95 | BB721 growth inactive | JMH597 AI-2 mod 96
COC(=O)c1ccccc1NC(=S)NC(=O)c1ccc(C)cc1	none
O=C1COc2ccc(C(=O)COC(=O)/C=C/c3ccc(Br)o3)cc2N1	HCV core dimer 84, AI-2 QS mod -96 (no result: PHOSPHO1 block) | JMH597 growth rt inactive | BB721 lum counter 99 | BB721 growth inactive | JMH597 AI-2 mod 99
O=S(=O)(c1ccccc1)c1ccc(NCc2ccco2)cc1	AI-2 QS mod -94 | JMH597 growth rt inactive | BB721 lum counter inactive | BB721 growth inactive | JMH597 AI-2 mod 98
COc1ccc(CC(=O)Nc2ccc(C(N)=O)cc2)cc1	AI-2 QS mod inconclusive | JMH597 growth rt inactive | BB721 lum counter 85 | BB721 growth inactive | JMH597 AI-2 mod 89
CCn1c(COc2ccccc2C)nnc1SCC(=O)O	none
O=C(CSc1nc(NS(=O)(=O)c2ccccc2)cc(=O)[nH]1)Nc1cccc(C(F)(F)F)c1	none (no result: HCV core dimer, ALR inh)
COc1ccc(-c2ccc(SCC(=O)N3CC(=O)Nc4ccccc43)nn2)cc1	none
CCN(CC)CC(=O)NN=C(c1ccccc1)c1ccccc1	none
CCOC(=O)/C(C#N)=C/Nc1ccccc1OC	none
CC1(C)SC[C@H](C(=O)Nc2cccc(Cl)c2)N1C=O	AI-2 QS mod -93 | JMH597 growth rt inactive | BB721 lum counter 98 | BB721 growth inactive | JMH597 AI-2 mod 99
Cc1ccc2c(cnn2C(=O)CCCC(=O)NC(C)c2ccccc2)c1 (configuration not stated)	none
CN(C)S(=O)(=O)c1ccc(NC(=O)C2COc3ccccc3O2)cc1 (configuration not stated)	AI-2 QS mod -89 (no result: ALR inh) | JMH597 growth rt inactive | BB721 lum counter 96 | BB721 growth inactive | JMH597 AI-2 mod 98
CC1CCN(C(=O)c2cc(-c3ccc4c(c3)OCO4)on2)CC1	AI-2 QS mod -90 | JMH597 growth rt inactive | BB721 lum counter 96 | BB721 growth inactive | JMH597 AI-2 mod 97
CC(=O)Nc1ccc(C(=O)OCc2ccc(Br)cc2)cc1	AI-2 QS mod -89 | JMH597 growth rt inactive | BB721 lum counter 96 | BB721 growth inconclusive | JMH597 AI-2 mod 95
S=C(NCc1ccco1)N/N=C/c1ccncc1	none
COc1cccc(NC(=O)CN(C)C(=O)c2ccc(OCc3ccccc3)c(OC)c2)c1	none (no result: PHOSPHO1 block)
Cc1ccc(C)c(N(C(=O)c2snc(C(N)=O)c2N)C(C(=O)NCC2CCCO2)c2ccc(C)o2)c1 (configuration not stated)	none
O=C(COC(=O)c1ccc(F)cc1F)NCCNC(=O)COC(=O)c1ccc(F)cc1F	none
CC(=O)c1cccc(NC(=O)CSC(=O)c2ccccc2)c1	ALR inh 99, AI-2 QS mod -87 | JMH597 growth rt inactive | BB721 lum counter 95 | BB721 growth inactive | JMH597 AI-2 mod 97
Cc1ccccc1CNCCCSc1ncccn1	none (no result: PHOSPHO1 block)
COc1ccccc1C(=O)C1CCCN(C(=O)c2cnn(C(C)C)c2)C1 (configuration not stated)	none
Cc1ccc(O)c(/C=N/NC(=O)Cc2ccc(Cl)cc2)c1	AI-2 QS mod -93 | JMH597 growth rt inactive | BB721 lum counter 99 | BB721 growth inactive | JMH597 AI-2 mod 99
O=C(NCCc1c[nH]c2ccccc12)c1ccc(Cl)cc1	HSF-1 act 59, AI-2 QS mod -85 | JMH597 growth rt inactive | BB721 lum counter 93 | BB721 growth inactive | JMH597 AI-2 mod 95
N#Cc1nc(-c2ccc(F)cc2)oc1NCc1ccccc1	AI-2 QS mod -96 | JMH597 growth rt inactive | BB721 lum counter 95 | BB721 growth inactive | JMH597 AI-2 mod 97
COc1ccc(Cc2nc(-c3ccccc3)no2)cc1	AI-2 QS mod -93 | JMH597 growth rt inactive | BB721 lum counter 98 | BB721 growth inactive | JMH597 AI-2 mod 98
CCCCc1ccc(NC(=O)CSc2nc3ncccc3[nH]2)cc1	AI-2 QS mod -88 | JMH597 growth rt inactive | BB721 lum counter 93 | BB721 growth inactive | JMH597 AI-2 mod 96
CC(C)c1ccc(O)c(NC(=O)c2cncc(Br)c2)c1	AI-2 QS mod -94 (no result: ALR inh) | JMH597 growth rt inactive | BB721 lum counter 98 | BB721 growth inactive | JMH597 AI-2 mod 98
COc1ccc(CC(=O)Oc2ccc(C(C)C)cc2)cc1S(=O)(=O)N1CCOCC1	none (no result: PHOSPHO1 block)
